Measurements taken from PMC2726660 (Archives of biochemistry and biophysics, 2009).
Read-outs that look alike come from different tables or passages of the source. Blank lines part the entries; values can stand above or below the compound they belong to.

Experiments:
[1] = cited from earlier work
[2] = test system: purified bovine brain tubulin; test: Electron microscopy of polymer morphology; type: biochemical; details: 10 μM compound, 10 μM tubulin, 0.75 M glutamate, 30 min at 30 °C
Summary of the method: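 Purified bovine brain tubulin with microtubule-associated proteins removed, at 10 μM, in 0.75 M monosodium glutamate (stock pH 6.6), 10 μM GTP and 4% DMSO. Test compound at 10 μM, with a no-addition control. After 30 min at 30 °C, aliquots were put on carbon-coated Formvar copper grids and stained with 5-10 drops of 1% uranyl acetate. Excess stain was wicked off and grids examined by TEM.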

[3] = test system: MCF-7 human breast carcinoma cells; test: Growth of human breast carcinoma MCF-7 cells; type: cell-based; details: for IC50: read-out: Inhibition of cell growth IC50 (μM) ± S. D., MCF-7 cells, 48 h, sulforhodamine B
Summary of the method: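 MCF-7 cells from the NCI drug screening group, grown in RPMI with 10% heat-treated fetal bovine serum. About 5,000 cells per well seeded, adhered overnight, then exposed to test compound for 48 h at 37 °C in humidified 5% CO2; final DMSO 0.5% (v/v). Growth read as cellular protein by sulforhodamine B staining. IC50 is 50% growth inhibition.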

[4] = test system: purified bovine brain tubulin; test: Centrifugal assay for spiral formation; type: biochemical; details: threshold EC50 < 100 μM
Summary of the method: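 Purified bovine brain tubulin (MAP-free) at 10 μM in 0.75 M monosodium glutamate (stock pH 6.6), 10 μM GTP, 4% (v/v) DMSO as compound solvent. Incubated 20 min at 30 °C, then centrifuged 15 min at room temperature (about 20 °C). Lowry protein measured in supernatant and in uncentrifuged mixture. EC50 is the concentration removing 50% of tubulin from the supernatant versus no-compound reactions.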

tubulin [5] = test: Binding of radiolabeled colchicine to tubulin; set-up: species or system bovine
tubulin [6] = details: cited from earlier work
cultured cells = test: Microtubule bundle formation in cultured cells; type: cell-based; details: synthetic compound
[7] = test system: purified bovine brain tubulin; test: Turbidimetric tubulin assembly assay in glutamate; type: biochemical
preformed microtubules = test: Binding of radiolabeled paclitaxel to preformed microtubules; details: unpublished data
tubulin [8] = test: Binding of [3H]vinblastine to tubulin; details: authors' attempt to reproduce ref 3

Compound: (+)-rhazinilam
activity of the enantiomer, in words [1]: inactive

Compound: CC[C@]1(O)C[C@@H]2CN(CCc3c([nH]c4ccccc34)[C@@](C(=O)OC)(c3cc4c(cc3OC)N(C)[C@H]3[C@@](O)(C(=O)OC)[C@H](OC(C)=O)[C@]5(CC)C=CCN6CC[C@]43[C@@H]65)C2)C1 [vinblastine]
morphology of polymer formed in glutamate with 10 μM GTP [2]: typical tight spirals

Compound: (±)-rhazinilam
IC50 [3]: 1.8 ± 0.7 µM
activity in the cell-based (MCF-7) assay, in words ([3]; threshold IC50 < 10 μM): approximately half as active as (−)-rhazinilam
activity in the tubulin-based (spiralization) assay, in words [4]: approximately half as active as (−)-rhazinilam

The next lines start with results.

IC50 [3]: 3.8 ± 1 µM
Compound: CC12CCCn3ccc(c31)-c1ccccc1NC(=O)CC2 (stereo not shown) [Compound 5]

inhibition of the binding of radiolabeled colchicine to tubulin (tubulin [5]): no inhibitory effect
IC50 [3]: 0.97 ± 0.3 µM
inhibition of the binding of radiolabeled paclitaxel to preformed microtubules (preformed microtubules): no inhibitory effect
inhibition of the binding of [3H]vinblastine to tubulin (tubulin [8]): unable to reproduce this result
Compound: (−)-rhazinilam
inhibition of the binding of [3H]vinblastine to tubulin (tubulin [6]): inhibited the binding
effect on microtubules in cultured cells (cultured cells): formation of extensive bundled microtubules
disassembly of polymer at 0 °C ([7]; 20 μM compound + 0.4 mM GTP, 0.75 M glutamate (Fig. 5, curve 4)): little disassembly
disassembly of polymer at 0 °C ([7]; 20 μM compound, no GTP, 0.75 M glutamate (Fig. 5, curve 2)): disassembled slowly in the cold
concentration at end of the inhibitory effect on tubulin assembly ([7]; 0.8 M glutamate, 0.4 mM GTP, 10 μM tubulin (Fig. 2, curve 4)): 3 µM
concentration at onset of spiral induction ([7]; 0.8 M glutamate, 0.4 mM GTP, 10 μM tubulin (Fig. 2, curve 5)): 4 µM
